Measured values: PMC7709506 (ESMO Open, 2020)
Entries after “also recorded” stand apart in the source; their conditions may differ.

Experiment: Safety and tolerability
Format: in vivo, human
Method in brief: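 Open-label multicentre phase I/IIa trial in adults with advanced or metastatic solid tumours. Part 1 used 3+3 oral capsule escalation at 50–800 mg/day to define DLT and MTD. Part 2 gave tablets. Treatment continued until progression, intolerable AE or study end, with dose decisions by a safety monitoring board. AEs of special interest were monitored. The safety population was all dosed patients, summarised by dose level.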

For `Cn1cc(-c2ccc3c(c2)ncn3-c2cc(NS(=O)(=O)C3CC3)cc(-c3ccc(F)cc3F)c2)cn1` [ODM-203], the Decreased appetite (capsule 600 mg (n=30)) was 9 (30.0) n (%), the Diarrhoea (capsule 600 mg (n=30)) was 17 (56.7) n (%) and the Dry mouth (capsule 600 mg (n=30)) was 14 (46.7) n (%). The Dry skin (capsule 600 mg (n=30)) was 1 (3.3) n (%), the Dysgeusia (capsule 600 mg (n=30)) was 5 (16.7) n (%) and the Epistaxis (capsule 600 mg (n=30)) was 8 (26.7) n (%). The Fatigue (capsule 600 mg (n=30)) was 10 (33.3) n (%), the Hyperbilirubinaemia (capsule 600 mg (n=30)) was 10 (33.3) n (%) and the Hyperphosphataemia (capsule 600 mg (n=30)) was 6 (20.0) n (%). The Hypertension (capsule 600 mg (n=30)) was 5 (16.7) n (%), the Jaundice (capsule 600 mg (n=30)) was 10 (33.3) n (%) and the Mucosal inflammation (capsule 600 mg (n=30)) was 1 (3.3) n (%). The Myalgia (capsule 600 mg (n=30)) was 4 (13.3) n (%), the Nasal dryness (capsule 600 mg (n=30)) was 5 (16.7) n (%) and the Nausea (capsule 600 mg (n=30)) was 4 (13.3) n (%). For the same compound, the Onycholysis (capsule 600 mg (n=30)) was 6 (20.0) n (%), the Palmar-plantar eryrthodysaestesia (capsule 600 mg (n=30)) was 11 (36.7) n (%) and the “Related AE” value (capsule 600 mg (n=30)) was 30 (100) n (%). For the same compound, the “Related SAEs” value (capsule 600 mg (n=30)) was 8 (26.7) n (%), the Stomatitis (capsule 600 mg (n=30)) was 11 (36.7) n (%) and the Vomiting (capsule 600 mg (n=30)) was 2 (6.7) n (%). The Weight decreased (capsule 600 mg (n=30)) was 10 (33.3) n (%), the “patients with a DLT (punctate keratitis)” value (capsule 800 mg) was 1 patient and the “AE leading to death” value (capsule 800 mg (n=7)) was 0 n (%). For the same compound, the “AE leading to discontinuation” value (capsule 800 mg (n=7)) was 3 (42.9) n (%), the “AE leading to dose reduction” value (capsule 800 mg (n=7)) was 0 n (%) and the “AE leading to treatment interruption” value (capsule 800 mg (n=7)) was 5 (71.4) n (%). For the same compound, the Alopecia (capsule 800 mg (n=7)) was 5 (71.4) n (%), the “Any AE” value (capsule 800 mg (n=7)) was 7 (100) n (%) and the Arthralgia (capsule 800 mg (n=7)) was 4 (57.1) n (%). The Asthenia (capsule 800 mg (n=7)) was 2 (28.6) n (%), the Blood bilirubin increased (capsule 800 mg (n=7)) was 3 (42.9) n (%) and the Conjugated bilirubin increased (capsule 800 mg (n=7)) was 0 n (%). The Decreased appetite (capsule 800 mg (n=7)) was 1 (14.3) n (%), the Diarrhoea (capsule 800 mg (n=7)) was 4 (57.1) n (%) and the Dry skin (capsule 800 mg (n=7)) was 1 (14.3) n (%). The Dysgeusia (capsule 800 mg (n=7)) was 1 (14.3) n (%), the Epistaxis (capsule 800 mg (n=7)) was 3 (42.9) n (%) and the Fatigue (capsule 800 mg (n=7)) was 2 (28.6) n (%). The Hyperbilirubinaemia (capsule 800 mg (n=7)) was 4 (57.1) n (%), the Hyperphosphataemia (capsule 800 mg (n=7)) was 3 (42.9) n (%) and the Hypertension (capsule 800 mg (n=7)) was 0 n (%). For the same compound, the Jaundice (capsule 800 mg (n=7)) was 2 (28.6) n (%), the Mucosal inflammation (capsule 800 mg (n=7)) was 0 n (%) and the Myalgia (capsule 800 mg (n=7)) was 2 (28.6) n (%). The Nasal dryness (capsule 800 mg (n=7)) was 0 n (%), the Nausea (capsule 800 mg (n=7)) was 0 n (%) and the Onycholysis (capsule 800 mg (n=7)) was 2 (28.6) n (%). The Palmar-plantar eryrthodysaestesia (capsule 800 mg (n=7)) was 1 (14.3) n (%), the “Related AE” value (capsule 800 mg (n=7)) was 7 (100) n (%) and the “Related SAEs” value (capsule 800 mg (n=7)) was 1 (14.3) n (%). For the same compound, the Stomatitis (capsule 800 mg (n=7)) was 4 (57.1) n (%), the Vomiting (capsule 800 mg (n=7)) was 0 n (%) and the Weight decreased (capsule 800 mg (n=7)) was 1 (14.3) n (%). The “maximum tolerated dose (MTD)” value (capsule, up to 800 mg once daily) was “not established; also recorded: not reached”, the “arthralgia grade 3 events” value (in vivo) was “two” and the “hypertension considered related to study treatment” value (in vivo) was 14 patients. For the same compound, the “hypertension events of grade 3 or higher” value (in vivo) was “three”, the “myalgia grade 3” value (in vivo) was “two” and the “increased alanine transaminase levels” value (of 30 patients treated with 400 mg/day) was “three”. It also gave a Hypertension (patients) of 19%, a Myalgia (patients) of 16.7% and a back pain (patients) of 11.9%. For the same compound, the “grade 3 hypertension” value (patients) was 3.6%, the ocular events (patients) was 19.0% and the “AEs leading to dose reductions” value (patients, N=84) was 10.7%. For the same compound, the “AEs leading to treatment interruption” value (patients, N=84) was 72.6%, the bilirubin increase-related events (patients, N=84) was 75% and the “diarrhoea (AE related to treatment)” value (patients, N=84) was 50%. The “dry mouth (AE related to treatment)” value (patients, N=84) was 34.5%, the “events resulting in treatment discontinuation” value (patients, N=84) was 35.7% and the “palmar-plantar eryrthrodysesthesia (AE related to treatment)” value (patients, N=84) was 35.7%. The “stomatitis (AE related to treatment)” value (patients, N=84) was 40.5%, the “AEs considered related to the treatment” value (share of AEs, all doses) was 70.4% and the “AEs grade 1 or 2 in severity” value (share of AEs, all doses) was 89.2%. The “AE leading to death” value (tablet 200 mg (n=3)) was 0 n (%), the “AE leading to discontinuation” value (tablet 200 mg (n=3)) was 0 n (%) and the “AE leading to dose reduction” value (tablet 200 mg (n=3)) was 0 n (%). The “AE leading to treatment interruption” value (tablet 200 mg (n=3)) was 0 n (%), the Alopecia (tablet 200 mg (n=3)) was 1 (33.3) n (%) and the “Any AE” value (tablet 200 mg (n=3)) was 3 (100) n (%). The Arthralgia (tablet 200 mg (n=3)) was 1 (33.3) n (%), the Asthenia (tablet 200 mg (n=3)) was 0 n (%) and the Blood bilirubin increased (tablet 200 mg (n=3)) was 2 (66.7) n (%). For the same compound, the Conjugated bilirubin increased (tablet 200 mg (n=3)) was 0 n (%), the Decreased appetite (tablet 200 mg (n=3)) was 1 (33.3) n (%) and the Diarrhoea (tablet 200 mg (n=3)) was 0 n (%). The Dry mouth (tablet 200 mg (n=3)) was 1 (33.3) n (%), the Dry skin (tablet 200 mg (n=3)) was 0 n (%) and the Dysgeusia (tablet 200 mg (n=3)) was 1 (33.3) n (%). The Epistaxis (tablet 200 mg (n=3)) was 0 n (%), the Fatigue (tablet 200 mg (n=3)) was 1 (33.3) n (%) and the Hyperbilirubinaemia (tablet 200 mg (n=3)) was 0 n (%). For the same compound, the Hyperphosphataemia (tablet 200 mg (n=3)) was 0 n (%), the Hypertension (tablet 200 mg (n=3)) was 1 (33.3) n (%) and the Jaundice (tablet 200 mg (n=3)) was 0 n (%). For the same compound, the Mucosal inflammation (tablet 200 mg (n=3)) was 0 n (%), the Myalgia (tablet 200 mg (n=3)) was 1 (33.3) n (%) and the Nasal dryness (tablet 200 mg (n=3)) was 0 n (%). For the same compound, the Nausea (tablet 200 mg (n=3)) was 0 n (%), the Onycholysis (tablet 200 mg (n=3)) was 0 n (%) and the Palmar-plantar eryrthodysaestesia (tablet 200 mg (n=3)) was 0 n (%). The “Related AE” value (tablet 200 mg (n=3)) was 3 (100) n (%), the “Related SAEs” value (tablet 200 mg (n=3)) was 0 n (%) and the Stomatitis (tablet 200 mg (n=3)) was 1 (33.3) n (%). The Vomiting (tablet 200 mg (n=3)) was 0 n (%), the Weight decreased (tablet 200 mg (n=3)) was 0 n (%) and the “AE leading to death” value (tablet 300 mg (n=3)) was 0 n (%). The “AE leading to discontinuation” value (tablet 300 mg (n=3)) was 0 n (%), the “AE leading to dose reduction” value (tablet 300 mg (n=3)) was 1 (33.3) n (%) and the “AE leading to treatment interruption” value (tablet 300 mg (n=3)) was 1 (33.3) n (%). The Alopecia (tablet 300 mg (n=3)) was 1 (33.3) n (%), the “Any AE” value (tablet 300 mg (n=3)) was 3 (100) n (%) and the Arthralgia (tablet 300 mg (n=3)) was 2 (66.7) n (%). For the same compound, the Asthenia (tablet 300 mg (n=3)) was 3 (100) n (%), the Blood bilirubin increased (tablet 300 mg (n=3)) was 0 n (%) and the Conjugated bilirubin increased (tablet 300 mg (n=3)) was 1 (33.3) n (%). For the same compound, the Decreased appetite (tablet 300 mg (n=3)) was 2 (66.7) n (%), the Diarrhoea (tablet 300 mg (n=3)) was 1 (33.3) n (%) and the Dry mouth (tablet 300 mg (n=3)) was 1 (33.3) n (%). For the same compound, the Dry skin (tablet 300 mg (n=3)) was 1 (33.3) n (%), the Dysgeusia (tablet 300 mg (n=3)) was 1 (33.3) n (%) and the Epistaxis (tablet 300 mg (n=3)) was 1 (33.3) n (%). For the same compound, the Fatigue (tablet 300 mg (n=3)) was 0 n (%), the Hyperbilirubinaemia (tablet 300 mg (n=3)) was 1 (33.3) n (%) and the Hyperphosphataemia (tablet 300 mg (n=3)) was 1 (33.3) n (%). The Hypertension (tablet 300 mg (n=3)) was 0 n (%), the Jaundice (tablet 300 mg (n=3)) was 1 (33.3) n (%) and the Mucosal inflammation (tablet 300 mg (n=3)) was 1 (33.3) n (%). For the same compound, the Myalgia (tablet 300 mg (n=3)) was 0 n (%), the Nasal dryness (tablet 300 mg (n=3)) was 1 (33.3) n (%) and the Nausea (tablet 300 mg (n=3)) was 0 n (%). For the same compound, the Onycholysis (tablet 300 mg (n=3)) was 0 n (%), the Palmar-plantar eryrthodysaestesia (tablet 300 mg (n=3)) was 1 (33.3) n (%) and the “Related AE” value (tablet 300 mg (n=3)) was 3 (100) n (%). The “Related SAEs” value (tablet 300 mg (n=3)) was 1 (33.3) n (%), the Stomatitis (tablet 300 mg (n=3)) was 0 n (%) and the Vomiting (tablet 300 mg (n=3)) was 1 (33.3) n (%). For the same compound, the Weight decreased (tablet 300 mg (n=3)) was 2 (66.7) n (%), the “AE leading to death” value (tablet 400 mg (n=30)) was 5 (16.7) n (%) and the “AE leading to discontinuation” value (tablet 400 mg (n=30)) was 9 (30.0) n (%). The “AE leading to dose reduction” value (tablet 400 mg (n=30)) was 6 (20.0) n (%), the “AE leading to treatment interruption” value (tablet 400 mg (n=30)) was 28 (93.3) n (%) and the Alopecia (tablet 400 mg (n=30)) was 10 (33.3) n (%). The “Any AE” value (tablet 400 mg (n=30)) was 30 (100) n (%), the Arthralgia (tablet 400 mg (n=30)) was 9 (30.0) n (%) and the Asthenia (tablet 400 mg (n=30)) was 10 (33.3) n (%). For the same compound, the Blood bilirubin increased (tablet 400 mg (n=30)) was 15 (50.0) n (%), the Conjugated bilirubin increased (tablet 400 mg (n=30)) was 7 (23.3) n (%) and the Decreased appetite (tablet 400 mg (n=30)) was 11 (36.7) n (%). For the same compound, the Diarrhoea (tablet 400 mg (n=30)) was 19 (63.3) n (%), the Dry mouth (tablet 400 mg (n=30)) was 12 (40.0) n (%) and the Dry skin (tablet 400 mg (n=30)) was 7 (23.3 n (%). For the same compound, the Dysgeusia (tablet 400 mg (n=30)) was 10 (33.3) n (%), the Epistaxis (tablet 400 mg (n=30)) was 14 (46.7) n (%) and the Fatigue (tablet 400 mg (n=30)) was 9 (30.0) n (%). For the same compound, the Hyperbilirubinaemia (tablet 400 mg (n=30)) was 11 (36.7) n (%), the Hyperphosphataemia (tablet 400 mg (n=30)) was 8 (26.7) n (%) and the Hypertension (tablet 400 mg (n=30)) was 8 (26.7) n (%). For the same compound, the Jaundice (tablet 400 mg (n=30)) was 11 (36.7) n (%), the Mucosal inflammation (tablet 400 mg (n=30)) was 7 (23.3) n (%) and the Myalgia (tablet 400 mg (n=30)) was 3 (10.0) n (%). The Nasal dryness (tablet 400 mg (n=30)) was 6 (20.0) n (%), the Nausea (tablet 400 mg (n=30)) was 7 (23.3) n (%) and the Onycholysis (tablet 400 mg (n=30)) was 3 (10.0) n (%). The Palmar-plantar eryrthodysaestesia (tablet 400 mg (n=30)) was 15 (50.0) n (%), the “Related AE” value (tablet 400 mg (n=30)) was 29 (96.7) n (%) and the “Related SAEs” value (tablet 400 mg (n=30)) was 4 (13.3) n (%). The Stomatitis (tablet 400 mg (n=30)) was 17 (56.7) n (%), the Vomiting (tablet 400 mg (n=30)) was 5 (16.7) n (%) and the Weight decreased (tablet 400 mg (n=30)) was 5 (16.7) n (%).
